Assay results pooled from the literature.
Lines come from different studies, so protocols differ.
EGFR del752-759: Epidermal growth factor receptor (EGFR, Homo sapiens, UniProt P00533, del752-759)
EGFR L858R/T790M: Epidermal growth factor receptor (EGFR, Homo sapiens, UniProt P00533, L858R/T790M)
EGFR G719S: Epidermal growth factor receptor (EGFR, Homo sapiens, UniProt P00533, G719S)
EGFR: Epidermal growth factor receptor (EGFR, Homo sapiens, UniProt P00533)
EGFR del747-750/T751S: Epidermal growth factor receptor (EGFR, Homo sapiens, UniProt P00533, del747-750/T751S)

O=C(Nc1ccc(Oc2ccc(F)cc2)cc1)N1CCc2ncccc2[C@H]1c1ccc(F)cc1  remaining binding (EGFR del752-759; cell-free assay; competition with immobilised ligand; 1 µM): 80%
C[C@@H]1CCN(c2nccc(-c3cnn4ncccc34)n2)C1  remaining binding (EGFR L858R/T790M; binding; 1 µM): 76%
FC(F)(F)c1ccc2c(c1)nc(-c1cccnc1)n2C1CC1  remaining binding (EGFR G719S; cell-free assay; competition with immobilised ligand; 1 µM): 93%
CN(C)c1nccc(-c2cnn3ncccc23)n1  remaining binding (Epidermal growth factor receptor (EGFR, Homo sapiens, UniProt P00533, T790M); binding; 1 µM): 100%
Nc1ncc2c(n1)-c1c([nH]c3ccc(C#CC4CC4)cc13)CCCC2  remaining binding (Epidermal growth factor receptor (EGFR, Homo sapiens, UniProt P00533, del747-752/P753S); binding; competition with immobilised ligand; 1 µM): 56%
COc1cc(-c2cn(C3CCc4c(F)cccc4N(CC(F)(F)F)C3=O)nn2)ccc1-n1cnc(C)c1 (centres unmarked)  remaining binding (Epidermal growth factor receptor (EGFR, Homo sapiens, UniProt P00533, L858R); cell-free assay; competition with immobilised ligand; 1 µM): 100%
O=C(NCCCN1CCOCC1)c1ccc(Nc2nccc(-c3cc4ccccc4s3)n2)cc1  remaining binding (Epidermal growth factor receptor (EGFR, Homo sapiens, UniProt P00533, del746-750); binding; competition with immobilised ligand; 1 µM): 100%
Nc1cnc(N2CCc3cc(S(=O)(=O)Nc4c(F)cc(Cl)cc4F)cc(N4CCCC4=O)c32)nc1  remaining binding (EGFR G719S; cell-free assay; competition with immobilised ligand; 1 µM): 75%
CN(CCCC(F)(F)F)c1nccc(-c2cnn3ncccc23)n1  remaining binding (EGFR; binding; 1 µM): 86%
O=C(Nc1c[nH]nc1C(=O)NC1CCNCC1)c1cc(F)cc(F)c1  remaining binding (Epidermal growth factor receptor (EGFR, Homo sapiens, UniProt P00533, G719C); binding; competition with immobilised ligand; 1 µM): 100%
c1cncc(-c2cccc(Nc3nccc(NC4CCCCC4)n3)c2)c1  remaining binding (EGFR del752-759; binding; competition with immobilised ligand; 10 µM): 69%
N[C@H]1CCN(c2nccc(-c3cnn4ncccc34)n2)C1  remaining binding (EGFR L858R/T790M; binding; 1 µM): 89%
N#Cc1ccc(Nc2ccc3[nH]c(=O)[nH]c3c2)c(Cl)c1  remaining binding (EGFR del747-750/T751S; cell-free assay; competition with immobilised ligand; 1 µM): 100%
CC1CCCN1c1nccc(-c2cnn3ncccc23)n1 (centres unmarked)  remaining binding (EGFR; binding; 1 µM): 100%
CCN1CCN(Cc2ccc(C(=O)Nc3ccc(C)c(Oc4ccc5c(c4)CC(=O)N5)c3)cc2C(F)(F)F)CC1  remaining binding (EGFR L858R/T790M; binding; competition with immobilised ligand; 1 µM): 90%
O=C(c1ccc(Nc2ncc(Cl)c(-c3ccc(Cl)s3)n2)cc1)N1CCC(N2CCCC2)CC1  remaining binding (EGFR del747-750/T751S; binding; competition with immobilised ligand; 1 µM): 100%
CN1CCN(c2ccc(Nc3nccc(-c4cccc([N+](=O)[O-])c4)n3)cc2C(F)(F)F)CC1  remaining binding (EGFR del752-759; binding; 10 µM): 74%
COc1cnc(Nc2cccc(S(N)(=O)=O)c2)nc1N1CCN(c2ccccc2)C(=O)C1  remaining binding (Epidermal growth factor receptor (EGFR, Homo sapiens, UniProt P00533, L861Q); binding; competition with immobilised ligand; 1 µM): 100%
O=C(Nc1cccnn1)N1CC(C/C=C/c2cncc(Oc3ccc(C(F)(F)F)cn3)n2)C1  remaining binding (EGFR G719S; cell-free assay; competition with immobilised ligand; 1 µM): 100%
O=C(c1ccc(Nc2nccc(-c3cc4ccccc4s3)n2)cc1)N1CCC(N2CCCC2)CC1  remaining binding (EGFR del752-759; binding; competition with immobilised ligand; 1 µM): 93%
CC(=O)N1CCC(c2ccc(C(=O)NC(=N)N)cc2C(F)(F)F)CC1  remaining binding (EGFR del752-759; cell-free assay; competition with immobilised ligand; 1 µM): 90%
COc1ccnn2ncc(-c3ccnc(N(C)C)n3)c12  remaining binding (EGFR del752-759; binding; 1 µM): 86%
O=C(c1ccc(Nc2ncc(Cl)c(-c3cc4ccccc4s3)n2)cc1)N1CCC(N2CCCC2)CC1  remaining binding (EGFR; binding; competition with immobilised ligand; 1 µM): 90%
